Test results: ChEMBL document CHEMBL4732088, “Identification and optimization of piperlongumine analogues as potential antioxidant and anti-inflammatory agents via activation of Nrf2” (Eur J Med Chem, 2021)
Activity calls are given as the source filed them. No cut-off for these calls is given here.

How the values were obtained:
PC-12 [1] = assay: Neuroprotective activity against H2O2-induced cell damage in rat PC12 cells preincubated for 24 hrs followed by H2O2 treatment by MTT assay; type: functional, cell-based; details: dose 5-20 µM
Method in brief: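 PC12 cells pretreated 24 h with compound (5, 10, 20 μM), then H₂O₂ (200 μM) or 6-OHDA (150 μM); viability by MTT; mean ± SD, three independent experiments.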

PC-12 [2] = assay: Protection against H2O2-induced oxidative damage in rat PC12 cells assessed as intracellular ROS level by measuring mean fluorescence intensity at 10 uM pretreated with compound followed by H2O2 stimulation by DCFH-DA staining based flow cytometry (reference value: 233032.55); type: functional
PC-12 [3] = assay: Protection against H2O2-induced oxidative damage in rat PC12 cells assessed as intracellular ROS level by measuring mean fluorescence intensity at 20 uM pretreated with compound followed by H2O2 stimulation by DCFH-DA staining based flow cytometry (reference value: 233032.55); type: functional
PC-12 [4] = assay: Protection against H2O2-induced mitochondrial dysfunction in rat PC12 cells assessed as change in mitochondrial membrane potential at 10 uM pretreated with compound followed by H2O2 addition by JC-1 staining based flow cytometry (reference value: 78.7 %); type: functional
Method in brief: (§1)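 Mitochondrial membrane potential in PC12 cells pretreated with compound (5, 10, 20 μM), then exposed to H₂O₂ (200 μM) or 6-OHDA (150 μM). JC-1 staining, red-to-green fluorescence shift read by flow cytometry. Mean ± SD, n = 3.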

PC-12 [5] = assay: Protection against H2O2-induced mitochondrial dysfunction in rat PC12 cells assessed as change in mitochondrial membrane potential loss at 5 uM pretreated with compound followed by H2O2 addition by JC-1 staining based flow cytometry (reference value: 21.3 %); type: functional; method in brief: as §1
PC-12 [6] = assay: Protection against 6-OHDA-induced mitochondrial dysfunction in rat PC12 cells assessed as change in mitochondrial membrane potential loss at 5 uM pretreated with compound followed by 6-OHDA addition by JC-1 staining based flow cytometry (reference value: 26.8 %); type: functional; method in brief: as §1
PC-12 [7] = assay: Protection against H2O2-induced apoptosis in rat PC12 cells assessed as early apoptotic cells at 10 uM incubated for 24 hrs by annexin V FITC/propidium iodide staining based flow cytometry (reference value: 3.9 %); type: functional
PC-12 [8] = assay: Protection against H2O2-induced apoptosis in rat PC12 cells assessed as late apoptotic cells at 10 uM incubated for 24 hrs by annexin V FITC/propidium iodide staining based flow cytometry (reference value: 16.2 %); type: functional
PC-12 [9] = assay: Protection against H2O2-induced apoptosis in rat PC12 cells assessed as necrotic cells at 10 uM incubated for 24 hrs by annexin V FITC/propidium iodide staining based flow cytometry (reference value: 0.6 %); type: functional
PC-12 [10] = assay: Protection against H2O2-induced apoptosis in rat PC12 cells assessed as early apoptotic cells at 20 uM incubated for 24 hrs by annexin V FITC/propidium iodide staining based flow cytometry (reference value: 3.9 %); type: functional
PC-12 [11] = assay: Protection against 6-OHDA-induced apoptosis in rat PC12 cells assessed as viable cells at 10 uM incubated for 24 hrs by annexin V FITC/propidium iodide staining based flow cytometry (reference value: 72.0 %); type: functional; details: read-out: Activity
PC-12 [12] = assay: Prevention of 6-OHDA-induced calcium overload in rat PC12 cells assessed as reduction in intracellular free calcium by measuring mean fluorescence intensity at 10 uM pretreated with compound followed by 6-OHDA addition measured after 24 hrs by Fluo-3AM based fluorescence assay (reference value: 6708.18%); type: functional
[13] = molecular target: T1, Nuclear factor erythroid 2-related factor 2 (Rattus norvegicus) (UniProt O54968); assay: Activation of Nrf2 in rat PC12 cells assessed as increase in TrxR1 protein level at 20 uM after 24 hrs by Western blot analysis; type: cell-based; details: PC-12, filed as activator
T1 sequence (whole entry): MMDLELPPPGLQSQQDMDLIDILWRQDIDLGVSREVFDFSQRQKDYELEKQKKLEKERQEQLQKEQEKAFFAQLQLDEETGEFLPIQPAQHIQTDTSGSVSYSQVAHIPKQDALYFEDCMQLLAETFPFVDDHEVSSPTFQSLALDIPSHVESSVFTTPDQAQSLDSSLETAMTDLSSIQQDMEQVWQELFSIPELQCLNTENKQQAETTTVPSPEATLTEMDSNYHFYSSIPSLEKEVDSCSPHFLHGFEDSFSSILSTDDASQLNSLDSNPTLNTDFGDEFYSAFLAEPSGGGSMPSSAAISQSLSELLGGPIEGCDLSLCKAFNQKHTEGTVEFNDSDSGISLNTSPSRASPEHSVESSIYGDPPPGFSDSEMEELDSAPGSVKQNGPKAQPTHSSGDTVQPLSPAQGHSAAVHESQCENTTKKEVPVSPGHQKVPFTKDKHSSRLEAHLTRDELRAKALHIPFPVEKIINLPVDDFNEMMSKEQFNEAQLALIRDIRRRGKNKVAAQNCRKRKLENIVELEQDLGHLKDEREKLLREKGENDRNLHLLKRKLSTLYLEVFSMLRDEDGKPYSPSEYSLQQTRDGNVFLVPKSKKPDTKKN

[14] = molecular target: T1, Nuclear factor erythroid 2-related factor 2 (Rattus norvegicus); assay: Activation of Nrf2 in rat PC12 cells assessed as increase in GCLM protein level after 24 hrs by Western blot analysis; type: cell-based; details: PC-12, filed as activator, dose 5-20 µM
Method in brief: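 PC12 cells treated with compound for 24 h at rising concentrations; NQO1, HO-1, TrxR1, GCLM, GCLC protein detected by Western blot.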

[15] = Antioxidant activity assessed as ABTS radical scavenging activity; type: functional
PC-12 [16] = assay: Neuroprotective activity against 6-OHDA-induced cell death in rat PC12 cells assessed as cell viability at 20 uM preincubated for 30 mins in presence of ZNPP […] and measured after 24 hrs by MTT assay; type: functional, cell-based; details: time 24.5 hrs

## CCN(C)C(=O)N1CCN(C(=O)/C=C/c2ccc(F)cc2)C1=O
PC-12 [1]
  Activity: Dose-dependent effect
PC-12 [2]
  Flu intensity: 146612.92
PC-12 [3]
  Flu intensity: 130822.7
PC-12 [4]
  Activity: 90.2%
PC-12 [5]
  Activity: 13.2%
PC-12 [6]
  Activity: 20.5%
PC-12 [7]
  Activity: 2.1%
PC-12 [8]
  Activity: 5.3%
PC-12 [9]
  Activity: 0.2%
PC-12 [10]
  Activity: 2.3%
PC-12 [11]
  viability at 10 µM: 85.4%
PC-12 [12]
  Flu intensity: 4204.33
[13]
  Activity: Active
[14]
  Activity: Dose-dependent effect
[15]
  Activity: inactive
PC-12 [16]
  Activity: inactive
